This passage reports IC50 and Activity results from ChEMBL document CHEMBL4118039, “Inflammation Modulatory Phorbol Esters from the Seeds of Aquilaria malaccensis” (J Nat Prod, 2017).

The test system of one data set is A549. The data set can be described thus: Cytotoxicity against human A549 cells assessed as reduction in cell viability after 72 hrs by MTT assay. The data set is classed as functional, cell-based. The settings on record: A549, 72 h. (In general: Formazan colour is commonly taken as a measure of viable cells.)
On to `CC(=O)O[C@@]12[C@H](OC(=O)/C=C/C=C/C=O)[C@@H](C)[C@@]3(O)[C@@H](C=C(CO)C[C@]4(O)C(=O)C(C)=C[C@@H]34)[C@@H]1C2(C)C`, for which the IC50 is above 10 µM.

`CCCCCCCC/C=C\CCCCCCCC(=O)OCC1=C[C@H]2[C@@H]3C(C)(C)[C@]3(OC(C)=O)C[C@@H](C)[C@]2(O)[C@@H]2C=C(C)C(=O)[C@@]2(O)C1`: the half-maximal inhibitory concentration (IC50) is above 10 µM.

Consider `CCCCCCCC/C=C\CCCCCCCC(=O)OCC(O)COC(=O)CCCCCCC/C=C\CCCCCCCC`, for which the IC50 is above 10 µM.

As to `CCCCCCCCCC(=O)O[C@@]12C[C@@H](C)[C@@]3(O)[C@@H](C=C(CO)C[C@]4(O)C(=O)C(C)=C[C@@H]34)[C@@H]1C2(C)C`, the IC50 is above 10 µM.

As for `CCCCCCCC(=O)O[C@@]12C[C@@H](C)[C@@]3(O)[C@@H](C=C(CO)C[C@]4(O)C(=O)C(C)=C[C@@H]34)[C@@H]1C2(C)C`, the IC50 was above 10 µM.

`CCCCCCC[C@@H](O)[C@@H](O)/C=C/C=C/C(=O)O[C@@H]1[C@@H](C)[C@@]2(O)[C@@H](C=C(CO)C[C@]3(O)C(=O)C(C)=C[C@@H]23)[C@@H]2C(C)(C)[C@]12OC(C)=O`: the IC50 is above 10 µM.

As to `CCCCCCC[C@H](O)[C@@H](O)/C=C/C=C/C(=O)O[C@@H]1[C@@H](C)[C@@]2(O)[C@@H](C=C(CO)C[C@]3(O)C(=O)C(C)=C[C@@H]23)[C@@H]2C(C)(C)[C@]12OC(C)=O`, the IC50 was above 10 µM.

For `CCCCCCCC/C=C\CCCCCCCC(=O)OCC(CO)OC(=O)CCCCCCCCCCCCCCC` (stereo unspecified), the IC50 was above 10 µM.

The next data set concerns Neutrophil. The experiment in a line: Proinflammatory activity in human neutrophils assessed as superoxide anion generation at 10 uM incubated for 5 mins by spectrophotometric method relative to control. The data set is classed as ADME, cell-based.
Settings: not given
A digest of the protocol:
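Neutrophils at 3 × 10^5/mL in Ca2+-free HBSS pH 7.4, supplemented with 0.5 mg/mL ferricytochrome c and 1 mM Ca2+. Equilibrated 2 min at 37 °C, then exposed to compound at 10 μM for 5 min without fMLF/CB. SOD-inhibitable cytochrome c reduction followed continuously at 550 nm with stirring; expressed versus fMLF/CB-activated response as 100%. Means ± SEM, n = 3−5.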
Regarding `CC(=O)O[C@@]12[C@H](OC(=O)/C=C/C=C/C=O)[C@@H](C)[C@@]3(O)[C@@H](C=C(CO)C[C@]4(O)C(=O)C(C)=C[C@@H]34)[C@@H]1C2(C)C`, the Activity is 106.1%.

Turning to `CCCCCCCC/C=C\CCCCCCCC(=O)OCC1=C[C@H]2[C@@H]3C(C)(C)[C@]3(OC(C)=O)C[C@@H](C)[C@]2(O)[C@@H]2C=C(C)C(=O)[C@@]2(O)C1`, the Activity is reported as 18.1%.

Consider `CCCCCCCCCC(=O)O[C@@]12C[C@@H](C)[C@@]3(O)[C@@H](C=C(CO)C[C@]4(O)C(=O)C(C)=C[C@@H]34)[C@@H]1C2(C)C`, for which the Activity came to 95.3%.

For `CCCCCCCC(=O)O[C@@]12C[C@@H](C)[C@@]3(O)[C@@H](C=C(CO)C[C@]4(O)C(=O)C(C)=C[C@@H]34)[C@@H]1C2(C)C`, the Activity was determined as 109.6%.

With `CCCCCCC[C@@H](O)[C@@H](O)/C=C/C=C/C(=O)O[C@@H]1[C@@H](C)[C@@]2(O)[C@@H](C=C(CO)C[C@]3(O)C(=O)C(C)=C[C@@H]23)[C@@H]2C(C)(C)[C@]12OC(C)=O`, the Activity came out at 106%.

`CCCCCCC[C@H](O)[C@@H](O)/C=C/C=C/C(=O)O[C@@H]1[C@@H](C)[C@@]2(O)[C@@H](C=C(CO)C[C@]3(O)C(=O)C(C)=C[C@@H]23)[C@@H]2C(C)(C)[C@]12OC(C)=O`: the Activity amounted to 107.1%.

Consider `CCCCCCCCCCCCCC(=O)O[C@@H]1[C@@H](C)[C@@]2(O)[C@@H](C=C(CO)C[C@]3(O)C(=O)C(C)=C[C@@H]23)[C@@H]2C(C)(C)[C@]12OC(C)=O` [PHORBOL MYRISTATE ACETATE], for which the Activity came to 102.7%.

The next data set deals with Neutrophil. The experiment in a line: Anti-inflammatory activity in human neutrophils assessed as inhibition of fMLF/CB-induced elastase release by measuring degranulation of azurophilic granules using MeOSuc-Ala-Ala-ProVal-p-nitroanilide as substrate preincubated for 5 mins followed by CB/fMLF stimulation. The data set is classed as functional, cell-based.
Settings: not given
A digest of the protocol: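 Neutrophils from human blood (dextran sedimentation, Ficoll-Hypaque, hypotonic lysis of red cells; >98% viable by trypan blue) held in Ca2+-free HBSS pH 7.4 at 4 °C. Cells at 3 × 10^5/mL with 100 μM substrate, 2 min at 37 °C, compound 5 min, then fMLF 100 nM/CB 0.5 μg/mL. A405 followed continuously. Expressed as % of drug-free fMLF/CB control; three repeats.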
On to `CC(=O)O[C@@]12[C@H](OC(=O)/C=C/C=C/C=O)[C@@H](C)[C@@]3(O)[C@@H](C=C(CO)C[C@]4(O)C(=O)C(C)=C[C@@H]34)[C@@H]1C2(C)C`, for which the IC50 was found to be 2.7 µM.

Regarding `CCCCCCCC/C=C\CCCCCCCC(=O)OCC1=C[C@H]2[C@@H]3C(C)(C)[C@]3(OC(C)=O)C[C@@H](C)[C@]2(O)[C@@H]2C=C(C)C(=O)[C@@]2(O)C1`, the IC50 was above 10 µM.

In the case of `CCCCCCCC/C=C\CCCCCCCC(=O)OCC(O)COC(=O)CCCCCCC/C=C\CCCCCCCC`, the IC50 was above 10 µM.

Take `CCCCCCCCCC(=O)O[C@@]12C[C@@H](C)[C@@]3(O)[C@@H](C=C(CO)C[C@]4(O)C(=O)C(C)=C[C@@H]34)[C@@H]1C2(C)C`: the IC50 is 0.8 µM.

As for `CCCCCCCC(=O)O[C@@]12C[C@@H](C)[C@@]3(O)[C@@H](C=C(CO)C[C@]4(O)C(=O)C(C)=C[C@@H]34)[C@@H]1C2(C)C`, the IC50 came to 2.1 µM.

Regarding `CCCCCCCC/C=C\CCCCCCCC(=O)OCC(CO)OC(=O)CCCCCCCCCCCCCCC` (stereo unspecified), the IC50 is above 10 µM.

Turning to `O=c1cc(N2CCOCC2)oc2c(-c3ccccc3)cccc12` [LY-294002], the IC50 turned out to be 3.3 µM.

Another data set has as its system Neutrophil. The experiment in a line: Proinflammatory activity in human neutrophils assessed as elastase release by measuring degranulation of azurophilic granules using MeOSuc-Ala-Ala-ProVal-p-nitroanilide as substrate incubated for 5 mins relative to control.
Settings: not given
The data set is classed as cell-based. An outline of the steps:
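Neutrophils isolated from human blood by dextran sedimentation, Ficoll-Hypaque centrifugation and hypotonic erythrocyte lysis, >98% viable by trypan blue, held in Ca2+-free HBSS pH 7.4 at 4 °C. Cells at 3 × 10^5/mL with 100 μM substrate, equilibrated 2 min at 37 °C, then compound at 10 μM for 5 min without fMLF/CB. A405 monitored continuously; expressed versus fMLF/CB-stimulated release taken as 100%.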
For `CCCCCCC[C@@H](O)[C@@H](O)/C=C/C=C/C(=O)O[C@@H]1[C@@H](C)[C@@]2(O)[C@@H](C=C(CO)C[C@]3(O)C(=O)C(C)=C[C@@H]23)[C@@H]2C(C)(C)[C@]12OC(C)=O`, the Activity is on record as 10.5%.

Turning to `CCCCCCC[C@H](O)[C@@H](O)/C=C/C=C/C(=O)O[C@@H]1[C@@H](C)[C@@]2(O)[C@@H](C=C(CO)C[C@]3(O)C(=O)C(C)=C[C@@H]23)[C@@H]2C(C)(C)[C@]12OC(C)=O`, the Activity amounted to 9.2%.

Regarding `CCCCCCCCCCCCCC(=O)O[C@@H]1[C@@H](C)[C@@]2(O)[C@@H](C=C(CO)C[C@]3(O)C(=O)C(C)=C[C@@H]23)[C@@H]2C(C)(C)[C@]12OC(C)=O` [PHORBOL MYRISTATE ACETATE], the Activity stood at 44.2%.

A further data set has as its system HepG2. The experiment in a line: Cytotoxicity against human HepG2 cells assessed as reduction in cell viability after 72 hrs by MTT assay. The following applies: HepG2, 72 h. The data set is classed as functional, cell-based.
For `CC(=O)O[C@@]12[C@H](OC(=O)/C=C/C=C/C=O)[C@@H](C)[C@@]3(O)[C@@H](C=C(CO)C[C@]4(O)C(=O)C(C)=C[C@@H]34)[C@@H]1C2(C)C`, the IC50 was above 10 µM.

On to `CCCCCCCC/C=C\CCCCCCCC(=O)OCC1=C[C@H]2[C@@H]3C(C)(C)[C@]3(OC(C)=O)C[C@@H](C)[C@]2(O)[C@@H]2C=C(C)C(=O)[C@@]2(O)C1`, for which the IC50 was above 10 µM.

As to `CCCCCCCC/C=C\CCCCCCCC(=O)OCC(O)COC(=O)CCCCCCC/C=C\CCCCCCCC`, the IC50 was above 10 µM.

For `CCCCCCCCCC(=O)O[C@@]12C[C@@H](C)[C@@]3(O)[C@@H](C=C(CO)C[C@]4(O)C(=O)C(C)=C[C@@H]34)[C@@H]1C2(C)C`, the IC50 was above 10 µM.

Turning to `CCCCCCCC(=O)O[C@@]12C[C@@H](C)[C@@]3(O)[C@@H](C=C(CO)C[C@]4(O)C(=O)C(C)=C[C@@H]34)[C@@H]1C2(C)C`, the IC50 was above 10 µM.

`CCCCCCC[C@@H](O)[C@@H](O)/C=C/C=C/C(=O)O[C@@H]1[C@@H](C)[C@@]2(O)[C@@H](C=C(CO)C[C@]3(O)C(=O)C(C)=C[C@@H]23)[C@@H]2C(C)(C)[C@]12OC(C)=O`: the IC50 was above 10 µM.

Take `CCCCCCC[C@H](O)[C@@H](O)/C=C/C=C/C(=O)O[C@@H]1[C@@H](C)[C@@]2(O)[C@@H](C=C(CO)C[C@]3(O)C(=O)C(C)=C[C@@H]23)[C@@H]2C(C)(C)[C@]12OC(C)=O`: the IC50 is above 10 µM.

As for `CCCCCCCC/C=C\CCCCCCCC(=O)OCC(CO)OC(=O)CCCCCCCCCCCCCCC` (stereo unspecified), the IC50 was above 10 µM.

The next data set deals with Neutrophil. The data set can be described thus: Proinflammatory activity in human neutrophils assessed as superoxide anion generation at 10 uM preincubated for 5 mins followed by CB addition measured after 3 mins by spectrophotometric method relative to control. The data set is classed as ADME, cell-based. The settings on record: 0.05 h. An outline of the steps: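 Cytochrome c reduction at 550 nm as above (0.5 mg/mL ferricytochrome c, 1 mM Ca2+, 37 °C, 3 × 10^5 neutrophils/mL). Compound 10 μM given without fMLF/CB stimulation, or with CB only. Expressed relative to the fMLF/CB response taken as 100%. Means ± SEM, n = 3−5.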
As to `CCCCCCCC/C=C\CCCCCCCC(=O)OCC(CO)OC(=O)CCCCCCCCCCCCCCC` (stereo unspecified), the Activity was determined as 74.5%.

The test system of another data set is Neutrophil. The experiment in a line: Anti-inflammatory activity in human neutrophils assessed as inhibition of fMLF/CB-induced superoxide anion generation preincubated for 5 mins followed by CB stimulation for 3 mins and subsequent fMLF stimulation for 10 mins by spectrophotometric method. The data set is classed as functional, cell-based.
Settings: not given
An outline of the steps:
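Same neutrophil preparation. Cells at 3 × 10^5/mL with 0.5 mg/mL ferricytochrome c and 1 mM Ca2+, 2 min at 37 °C, then compound or DMSO 5 min, CB 1 μg/mL 3 min, fMLF 100 nM 10 min. SOD-inhibitable cytochrome c reduction read continuously at 550 nm with stirring. Means ± SEM, n = 3−5.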
On to `CCCCCCCC/C=C\CCCCCCCC(=O)OCC(O)COC(=O)CCCCCCC/C=C\CCCCCCCC`, for which the IC50 was above 10 µM.

As for `O=c1cc(N2CCOCC2)oc2c(-c3ccccc3)cccc12` [LY-294002], the IC50 came out at 1.8 µM.

For orientation: IC50 means the midpoint of a concentration-inhibition curve.
